Screening data from PubChem.
The list is not random: actives were taken first. Their share in the collection is about 2.6%.
AF4-AF9 inh = MLL-AF4/AF9 protein interaction inhibition; P42568; AlphaScreen, biotin-AF4 peptide binding to FLAG-AF9; inhibition, % at 10 µM; 350,000 compounds, 0.47% hits; AID 651704;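 active = every replicate reaching a set inhibition limit, whatever the replicate mean, cut at about 25% in these data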;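 note: 0% = plate neutral control median and 100% = total signal loss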
E-sel inducer = E-selectin induction on HUVECs | P16581 | HUVEC E-selectin immunofluorescence imaging; normalized: neutral wells 0, TNF-alpha wells 100 | activation, % at 7.58 µM | 260,000 compounds, 0.37% hits;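 active = mean E-selectin-positive cell signal at least 10% of the positive control, reached in at least 60% of replicates, without over 20% cell loss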
Target sequence (P16581 whole entry, looked up): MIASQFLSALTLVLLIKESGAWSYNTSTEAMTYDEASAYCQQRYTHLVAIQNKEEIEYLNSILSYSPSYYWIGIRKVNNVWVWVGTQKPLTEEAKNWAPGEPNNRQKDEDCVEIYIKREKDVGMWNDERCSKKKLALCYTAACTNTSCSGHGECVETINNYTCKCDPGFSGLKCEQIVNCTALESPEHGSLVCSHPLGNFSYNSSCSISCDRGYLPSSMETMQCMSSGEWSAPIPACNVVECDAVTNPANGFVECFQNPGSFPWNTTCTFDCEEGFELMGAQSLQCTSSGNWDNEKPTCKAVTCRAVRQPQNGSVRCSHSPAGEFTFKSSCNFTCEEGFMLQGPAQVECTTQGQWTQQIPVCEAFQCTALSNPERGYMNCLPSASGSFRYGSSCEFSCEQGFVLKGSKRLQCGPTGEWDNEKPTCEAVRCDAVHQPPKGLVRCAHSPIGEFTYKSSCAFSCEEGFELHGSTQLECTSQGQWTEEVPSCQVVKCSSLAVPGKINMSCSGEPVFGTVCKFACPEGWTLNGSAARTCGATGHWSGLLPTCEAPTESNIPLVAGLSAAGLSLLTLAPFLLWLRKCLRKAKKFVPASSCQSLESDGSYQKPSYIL
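Test system – human umbilical vein endothelial cells (HUVEC), E-selectin induction · Input – 3,000 HUVEC seeded per well · Buffer or medium – EGM-2, gelatin · Compound dosing – single-point compound dose · Detection – immunofluorescence imaging · Measure – percent E-selectin-positive cells · Controls – TNF-alpha high, DMSO low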
rRNA inh HTS = selective bacterial rRNA inhibition in E. coli; E. coli WT GFP vs humanized-ribosome RFP mutants, fluorescence, 24 h; active compounds read low; DMSO median 0, no signal -100; GFP signal change (wild-type ribosome), % (no concentration beside the values); 350,000 compounds, 1.6% hits; AID 720706;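 active = significant combined selectivity score with lowered wild-type GFP, culture density cut under 30%, mutant RFP and density less affected; inactive = any of these conditions unmet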
RAD54 branch = blocks human RAD54 Holliday junction branch migration. Q92698. FAM/BHQ fluorescence. inhibition, % at 10.4 µM. 360,000 compounds, 0.14% hits;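 active = mean normalized replicate activity at least 40 and at least half of replicates scoring 40 or more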;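 note: 0% = median of neutral control wells and 100% = median of positive control wells; inhibitors cause a drop in the FAM fluorescence signal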
GSIS activator = GLuc luminescence reporter in INS-1E cells, primary screen for activators of glucose-dependent secretion of insulin. 370,000 compounds, 0.61% hits. AID 743287. INS-1E GLuc reporter insulin secretion, 2-3 h. activation, % at 16.6 µM;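 active = lowest replicate activation of at least 40%, so every replicate reaches that level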;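 note: 0% = median of neutral control wells and 100% = median of IBMX positive control wells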
RAD52 inh = blocks human RAD52 DNA annealing | P43351 | recombinant RAD52 DNA annealing, FRET fluorescence | inhibition, % at 18.7 µM | 360,000 compounds, 0.46% hits | AID 651710;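 active = every replicate showing at least 50% inhibition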
* marks the source's active call; other numbers are inactive results; ? = inconclusive; . = no result shown; ! = a repeat was not active.

SMILES | AF4-AF9 inh | E-sel inducer | rRNA inh HTS | RAD54 branch | GSIS activator | RAD52 inh
CC(C)NC(=O)N(C)C[C@H]1Oc2ccc(NC(=O)Cn3cnnn3)cc2C(=O)N([C@@H](C)CO)C[C@H]1C | . | -13 | 6 | . | 24 | .
O=C(COC(=O)c1ccccc1-n1cnnn1)c1ccc(Br)cc1 | 1 | -1 | 11 | 7 | 25 | -17
O=C1CSC(c2ccc([N+](=O)[O-])cc2)N1C1CCCCC1 (centres undefined) | -11 | . | 0 | . | 87* | -2
CC(C)c1ccc(/C=C/C(=O)N2CCCCCC2)cc1 | 5 | 0 | -26* | . | -13 | -33
NNC(=O)c1ccc(COc2ccc3ccccc3c2)o1 | . | 0 | -25* | . | -10 | -17
C[C@H](CO)N1C[C@H](C)[C@@H](CN(C)S(=O)(=O)c2ccc(F)cc2)Oc2c(NC(=O)NC3CCCCC3)cccc2C1=O | 49*! | ? | -7 | -11 | -5 | -7
CC(=O)Nc1ccc2nc(NC(=O)C(Cl)(Cl)Cl)sc2c1 | -3 | . | -37* | . | -11 | -14
CCC(=O)N1C[C@H](C)[C@@H](OC)CN(C)C(=O)c2cc(NC(=O)C3CCCCC3)ccc2OC[C@@H]1C | 0 | 0 | 0 | -8 | 1 | -3
COc1ccc(C2OC(=O)Cc3cc(OC)c(OC)cc32)cc1 (centres undefined) | 0 | . | 2 | -3 | -4 | 0
COc1cccc(CN2C[C@@H]3N[C@H](C2)C3c2ccc(-c3cccc(C#N)c3)cc2)c1 (some centres undefined) | 19 | 0 | -60 | . | -5 | 55*
C[C@H]1CN([C@@H](C)CO)C(=O)Cc2cc(NC(=O)c3ccncc3)ccc2O[C@H]1CN(C)C(=O)Nc1ccc(C(F)(F)F)cc1 | -6 | 33* | 2 | -7 | 3 | -3
Cc1[nH]c2ccccc2c1C(=O)CSc1nc2ccccc2[nH]1 | -13 | . | -28* | -4 | -14 | -68
Cc1ccc(C)c(N2CCN(C(=S)Nc3ccc4nc(N5CCOCC5)cc(C)c4c3)CC2)c1 | . | . | . | 1 | -18 | .
C[C@H]1CN([C@@H](C)CO)C(=O)Cc2cc(NC(=O)C3CCCCC3)ccc2O[C@H]1CN(C)C(=O)NC1CCCCC1 | 2 | 307* | 0 | -29 | -3 | 8
CCOc1ccc(OCCSc2nc3ccccc3[nH]2)cc1 | 3 | . | -28* | -2 | -23 | -22
CN(C)C(=O)C[C@@H]1C[C@H]2c3cc(NC(=O)Nc4ccccc4F)ccc3O[C@H]2[C@H](CO)O1 | -7 | 0 | -2 | -12 | -1 | -4
Cc1c(C(=O)NCc2ccco2)oc2ccc(Br)cc12 | -14 | 1 | -4 | 6 | -29 | 7
CCN(c1ccccc1)S(=O)(=O)c1ccc(Cl)nc1 | 1 | -4 | 5 | . | 12 | -9
C[C@H](CO)N1C[C@H](C)[C@@H](CN(C)S(=O)(=O)c2ccsc2)OCc2ccccc2-c2c(n(C)c3ccccc23)C1=O | -21 | 0 | 2 | -1 | 10 | 23
CS(=O)(=O)Nc1ccc(S(=O)(=O)N2CCOCC2)cc1 | . | . | . | 4 | . | .
CS(=O)(=O)N1CCc2cc(-c3csc(NC(=O)C(c4ccccc4)c4ccccc4)n3)ccc21 | . | . | . | 2 | -24 | .
C[C@@H]1CN([C@H](C)CO)C(=O)c2cc(NS(=O)(=O)c3cn(C)cn3)ccc2O[C@@H](C)CCCCO[C@@H]1CN(C)S(=O)(=O)c1cccs1 | -2 | . | 1 | 4 | 19 | -7
COc1ccc(S(=O)(=O)Nc2ccc3c(c2)C(=O)N([C@H](C)CO)C[C@@H](C)[C@@H](CN(C)C(=O)NC2CCCCC2)O3)cc1 | -3 | 0 | -1 | 0 | 4 | 9
C/C=C/c1ccc(C2[C@H]3CNC[C@@H]2N3Cc2nccs2)cc1 (some centres undefined) | 3 | 0 | 5 | . | 3 | -6
O=C(NCC[C@H]1CC[C@H](NS(=O)(=O)c2ccc(Cl)cc2)[C@H](CO)O1)Nc1ccc(F)cc1 | 30* | -1 | -5 | . | -11 | 16
SMILES | AF4-AF9 inh | E-sel inducer | rRNA inh HTS | RAD54 branch | GSIS activator | RAD52 inh
CCn1c(C)nc2cc(C(=O)NNC(=S)Nc3ccccc3OC)ccc21 | -7 | . | -20* | . | 9 | -16
C1CCN(CCCNC2C3CC4CC(C3)CC2C4)C1 (centres undefined) | -7 | -3 | 11 | -6 | 40* | -5
CN(Cc1c(C(=O)N/N=C/c2ccc(O)cc2)nnn1-c1nonc1N)c1ccccc1 | 0 | 9 | -27* | 3 | -10 | -7
COc1ccccc1C(=O)N/N=C(\C)CC(=O)Nc1ccc2c(c1)OCCO2 | -3 | . | 2 | -4 | 41* | -13
O=C(Cc1ccc(Cl)cc1)Nc1ncc([N+](=O)[O-])s1 | -2 | 0 | -48 | . | -10 | -15
O=C(c1ccc(Oc2cc(Cl)cc(Cl)c2)o1)N1CCCCC1 | -1 | 1 | -49* | -6 | -31 | -15
CC(=O)c1cccc(N(CC(=O)NC2CCCCC2)C(=O)Cn2nnc(-c3ccccc3)n2)c1 | 1 | . | 6 | 1 | 61* | -9
C[C@H](CO)N1C[C@H](C)[C@@H](CN(C)S(=O)(=O)c2ccc(Cl)cc2)Oc2ccc(NS(=O)(=O)c3ccc(F)cc3)cc2CC1=O | . | 59* | -3 | -3 | -21 | .
COc1ccc(Cn2cc(CN3CC(N4CCN(Cc5ccccc5F)CC4)CS3(=O)=O)nn2)cc1 (centres undefined) | -2 | 9 | -1 | . | 16 | -3
O=[N+]([O-])c1ccccc1/C=C/C=N/Nc1nc(N2CCCCC2)nc(N2CCCCC2)n1 | 12 | -4 | 14 | . | 2 | -16
COc1ccc2c3c(n(C)c2c1)[C@H](CO)N(Cc1ccccc1F)CC31CCN(CC2CC2)CC1 | 40* | 1 | 0 | . | -5 | 20
C[C@@H]1CN([C@H](C)CO)C(=O)c2cc(NC(=O)CCN3CCOCC3)ccc2O[C@H]1CN(C)C(=O)Nc1ccc(F)cc1 | -2 | 0 | 5 | 10 | 8 | -9
COc1ccc(CCNS(=O)(=O)c2ccc3c(c2)NC(=O)CS3)cc1OC | -13 | 114* | 0 | 8 | 36 | -10
Cc1cc(/C=C(/C#N)c2cccc(F)c2)c(C)n1-c1cccnc1 | 6 | . | -35* | -4 | 4 | -28
CCC(=O)N[C@H]1C=C[C@@H](CC(=O)NCc2ccc(OC)cc2)O[C@@H]1CO | -1 | 0 | 1 | 3 | -2 | -10
Cc1ccc(S(=O)(=O)N2[C@@H]3CNC[C@H]2C3c2ccc(/C=C/c3ccccc3)cc2)cc1 (some centres undefined) | -2 | 0 | -28 | . | -8 | 53*!
COC(=O)C1CCN(c2cc(Cl)nc(N)n2)CC1 | -3 | -1 | 19 | -4 | 48* | -19
COc1ccc(-c2ccc(=O)n(CC(=O)Nc3cccc(O)c3)n2)cc1OC | . | . | . | 2 | 117* | .
